Test system: AM2.2-beta2AR cells, FAP fluorogen binding after washes, flow cytometry
Assay: reversibility of FAP fluorogen binding blockade, mechanism study for beta2AR internalization ligand project, AM2.2-beta2AR cells, powder sets 3 and 4 (AID 651936)
In short: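 Material: AM2.2-beta2AR cell line; medium: serum-free RPMI, 1% FBS RPMI wash medium; also added: TO1-2p at 150 nM final, added to cell aliquots; incubation: compound exposure 90 min, 37 °C; technique: flow cytometry of TO1-2p-labelled cell aliquots; read-out basis: TO1-2p binding versus number of washes; benchmarks: DMSO-only treated cells as negative control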

Compound `CN(CC(=O)N1CCN(c2ccccn2)CC1)S(=O)(=O)c1ccc(Br)cc1` has a normalized fluorogen binding (at 0.2 µM (top of the series)) of 0.145.

With `CN(CC(=O)N1CCN(c2ccccn2)CC1)S(=O)(=O)c1ccccc1` the normalized fluorogen binding (at 0.85 µM (top of the series)) was 0.218.

With `CCCCC(=O)Nc1ccc(S(=O)(=O)N2CCCCC2c2cccnc2)cc1` (configuration not stated) the normalized fluorogen binding (at 0.3 µM (top of the series)) was 0.181.

Work on `CCOC(=O)N1CCN(C(=O)CN(C)S(=O)(=O)c2ccc(Cl)cc2)CC1` yielded a normalized fluorogen binding (at 10 µM (top of the series)) of 0.122.

`O=C(Nc1ccc(S(=O)(=O)N2CCCCC2c2cccnc2)cc1)c1c(F)cccc1F` (configuration not stated) showed a normalized fluorogen binding (at 2 µM (top of the series)) of 0.232.

Compound `Cc1ccc(S(=O)(=O)N2CCCCC2C(=O)N2CCN(c3ccc(C(F)(F)F)cn3)CC2)cc1` (configuration not stated) has a normalized fluorogen binding (at 100 µM (top of the series)) of 0.154.

`Cc1ccc(S(=O)(=O)N(C)CC(=O)N2CCN(c3ccccn3)CC2)cc1` was tested, and the normalized fluorogen binding (at 0.8 µM (top of the series)) was 0.124.

In the case of `CC(C)n1nnc2cc(S(=O)(=O)N(C)CC(=O)N3CCN(c4ccccn4)CC3)ccc21`, the normalized fluorogen binding (at 60 µM (top of the series)) was 0.257.

With `CN(CC(=O)N1CCN(c2cccc(C(F)(F)F)c2)CC1)S(=O)(=O)c1ccc(F)cc1` the normalized fluorogen binding (at 60 µM (top of the series)) was 0.233.

`CC(=O)Nc1ccc(S(=O)(=O)N2CCCCC2c2cccnc2)cc1` (configuration not stated) was tested, and the normalized fluorogen binding (at 1.4 µM (top of the series)) was 0.147 and the normalized fluorogen binding (at 60 µM (top of the series)) was 0.642.

For `CN(CC(=O)N1CCN(c2ccccn2)CC1)S(=O)(=O)c1ccc(Cl)cc1`, the normalized fluorogen binding (at 0.2 µM (top of the series)) was 0.143.

Source: PubChem BioAssay AID651936 (NMMLSC, 2012)
